# Measured values pooled from the literature.
# Lines come from different studies, so protocols differ.
# Organism: Bacillus subtilis
Structure (SMILES),observed,method,strain,concentration,time,endpoint,value
CCCCCCCCCCCCCCCc1cc(O)cc(O)c1,microbial growth,,,,,IC50,26.7 µM
CC1(C)S[C@@H]2[C@H](NC(=O)[C@H](N)c3ccccc3)C(=O)N2[C@H]1C(=O)O,microbial growth,well diffusion,ATCC6633,60000 µg/mL,,inhibition zone,31 mm
O=C(O)c1cn(C2CC2)c2cc(N3CCNCC3)c(F)cc2c1=O,microbial killing,,,,,MBC,19 µM
CCCCCCCCCCCC(=O)OC[C@H]1O[C@@H](n2cc(C)c(=O)[nH]c2=O)C[C@@H]1O,microbial killing,broth dilution,,,,MBC,16 µg/mL
CC1C(=NOCc2cc(-c3ccc(Cl)cc3)no2)CC(c2ccccc2)OC1c1ccccc1 (stereo not shown),microbial growth,broth dilution,MTCC121,,24 h,MIC,12.5 µg/mL
CCC(CCCCCCCCCCc1cc(O)cc(O)c1)C(C)C (stereo not shown),microbial growth,,,,,IC50,3.44 µM
CCCCCCCCCCCC(=O)NP(=O)(O)O,microbial growth,,ATCC23857,,,MIC,> 200 µg/mL
CCC1C(=NOCc2cc(-c3ccc(Cl)cc3)no2)CC(c2ccccc2)OC1c1ccccc1 (stereo not shown),microbial growth,broth dilution,MTCC121,,24 h,MIC,12.5 µg/mL
CCCCCCCCCCCCCCCC(=O)CP(=O)(O)O,microbial growth,,ATCC23857,,,MIC,25 µg/mL
Cc1c(NN=C(C#N)C2=NC(=O)CS2)c(=O)n(-c2ccccc2)n1C,microbial killing,broth dilution,,,,MBC,2 µg/mL
CCCCCCCC/C=C\CCCCCCCC(=O)C(F)(F)P(=O)(O)O,microbial growth,,ATCC23857,,,MIC,> 200 µg/mL
CC(C)CCCCCCCCCCCCCCCc1cc(O)cc(O)c1,microbial growth,,,,,IC50,14.5 µM
CCCCCCCCCCCCCCCC(=O)NS(=O)(=O)Oc1ccc(OC)cc1,microbial growth,,ATCC23857,,,MIC,3.12 µg/mL
CCCCCCCCCCCC(=O)OC[C@H]1O[C@@H](n2cc(C)c(=O)[nH]c2=O)C[C@@H]1OC(=O)c1ccc(C(C)(C)C)cc1,microbial killing,broth dilution,,,,MBC,16 µg/mL
CC(C)CCCCCCCCCCCCc1cc(O)cc(O)c1,microbial growth,,,,,IC50,54.6 µM
O=C(CCCCC1CCCCC1)NP(=O)(O)O,microbial growth,,ATCC23857,,,MIC,> 200 µg/mL
